FGF22 binding: binders of recombinant human FGF22 by thermal shift; hit rate 1.5% among 340,000; AID 651658; activity (Tm shift, normalised), % at 9.99 µM; Q9HCT0; SYPRO orange fluorescence; percent of sucrose octasulfate shift, DMSO zero;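 active means mean Tm shift, scaled 0 neutral to 100 positive control, at about 1.3% or above, every replicate too, limit read from the data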
Target sequence (Q9HCT0 whole entry, looked up): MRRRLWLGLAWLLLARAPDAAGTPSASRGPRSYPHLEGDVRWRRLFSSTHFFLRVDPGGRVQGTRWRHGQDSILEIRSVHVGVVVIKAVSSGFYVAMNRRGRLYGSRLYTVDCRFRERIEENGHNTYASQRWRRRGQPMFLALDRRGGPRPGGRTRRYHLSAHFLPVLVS
miR122 inh: inhibitors of miR-122 in Huh7 cells | Huh7 miR-122 Renilla luciferase sensor, 48 h; neutral wells = 0, positive control = 100 | activation (reporter increase), % at 12.5 µM | hit rate 0.3% among 340,000 | AID 602342;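 active means mean replicate activation score at least 90 and every replicate individually at or above 90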;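 further: higher luciferase means less miR-122 activity so hits act as miR-122 inhibitors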
SIRT5 block: inhibitors of human sirtuin-5 desuccinylase. Q9NXA8. Purified SirT5, succinyl-peptide AMC, trypsin-coupled fluorescence. inhibition, % at 15 µM. hit rate 1.1% among 330,000. AID 652115; in the data active means inhibition above about 15%
Target sequence (Q9NXA8 whole entry, looked up): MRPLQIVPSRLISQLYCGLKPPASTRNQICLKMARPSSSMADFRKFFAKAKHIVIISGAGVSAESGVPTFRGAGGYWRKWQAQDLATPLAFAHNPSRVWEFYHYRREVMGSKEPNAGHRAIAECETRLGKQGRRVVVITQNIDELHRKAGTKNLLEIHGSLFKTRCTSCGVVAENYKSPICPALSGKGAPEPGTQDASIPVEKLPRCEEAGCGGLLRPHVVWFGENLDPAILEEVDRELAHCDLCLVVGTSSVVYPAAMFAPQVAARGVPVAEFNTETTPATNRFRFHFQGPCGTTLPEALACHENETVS
E-sel inducer: E-selectin induction on HUVECs | P16581 | HUVEC E-selectin immunofluorescence imaging; normalized: neutral wells 0, TNF-alpha wells 100 | activation, % at 7.58 µM | hit rate 0.37% among 260,000;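 active means mean E-selectin-positive cell signal at least 10% of the positive control, reached in at least 60% of replicates, without over 20% cell loss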
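Test system: HUVEC; input: 3,000 HUVEC/well; measured by: immunofluorescence imaging; read-out: % PE-positive cells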
S100A4 inh HTS: blocks human S100A4 binding to myosin IIA peptide; S100A4/TAMRA-MyoIIA peptide fluorescence polarization; hit rate 0.14% among 360,000; inhibition, % at 10.7 µM;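 active means mean inhibition of at least 70% across replicates, with every replicate also reaching that level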
Target sequence (P26447 whole entry, looked up): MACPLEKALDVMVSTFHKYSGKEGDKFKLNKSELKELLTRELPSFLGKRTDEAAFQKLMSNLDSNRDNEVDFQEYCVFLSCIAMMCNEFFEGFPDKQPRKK
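Material: S100A4 monomer (human). Medium: Calcium-containing HEPES buffer, pH 7.2. Probe or stimulus: labelled myosin peptide probe, 5 nM. Compound dosing: one concentration per compound. Timing: polarization read 5 min after assay mix addition, stable 5–60 min. Benchmarks: DMSO as neutral control, TFP as positive control.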
Active calls of the source: *; . = not tested or not shown; ! = a repeat was not active; [ ] = remark or other dose. Rows were chosen to be rich in hits. Some 2.5% of all compounds tested hit in one or more screens of this group.

SMILES	FGF22 binding	miR122 inh	SIRT5 block	E-sel inducer	S100A4 inh HTS
O=C(NCc1nnc(SCC(=O)N2CCc3ccccc32)o1)c1ccco1	43*	-18	0	2	-1
COc1cc(NS(=O)(=O)c2ccc(NC(=O)c3ccco3)cc2)nc(OC)n1	.	2	.	.	.
COc1ccc(C(=O)Nc2cccc(-c3nnc(-c4ccco4)o3)c2)cc1	.	-11	.	.	.
O=C(C[C@H]1CC[C@@H](NS(=O)(=O)c2ccccc2)[C@@H](CO)O1)NCc1ccncn1	0	.	21*	0	-7
O=c1c2ccc([N+](=O)[O-])cc2ncn1CCOc1ccc(Cl)cc1	0	14	-1	0	0
CCn1c(SCC(=O)Nc2ccc(Cl)cc2)nc2nc3c(cc2c1=O)CCCC3	.	-5	.	.	.
COc1cccc(CN2[C@H](CO)[C@@H](c3ccccc3)C23CN(C(=O)C2CCCC2)C3)c1	.	.	-2	.	-4
C[C@H](CO)N1C[C@H](C)[C@H](CN(C)C(=O)Nc2ccccc2)Oc2c(NC(=O)C3CCOCC3)cccc2C1=O	0	2[16.7 µM]	-1	6	6
C[C@H](CO)N1C[C@H](C)[C@@H](CN(C)Cc2ccc(Cl)c(Cl)c2)Oc2ccc(NC(=O)C3CC3)cc2CC1=O	-1	-2[16.7 µM]	9	1	6
Cc1cc(N)n(-c2ccc(C(=O)O)cc2)n1	43*	-5	2	.	-1
COc1ccc(NS(=O)(=O)c2cc(S(C)(=O)=O)ccc2C)cc1	0	.	2	0	-4
C[C@@H]1CN([C@H](C)CO)C(=O)Cc2cc(NC(=O)Nc3cccc4ccccc34)ccc2O[C@H]1CN(C)C(=O)NC1CCCCC1	0	-1[16.7 µM]	3	-1	10
COc1ccc(NS(=O)(=O)c2cc(C(=O)O)ccc2C)cc1	0	9	-1	.	-2
O=C(Nc1ccc(Cl)cc1)N[C@@H]1CC[C@H](CCNS(=O)(=O)c2ccccc2F)O[C@H]1CO	0	.	-1	0	-16
C/C=C/c1ccc(C2[C@H]3CNC[C@@H]2N3S(=O)(=O)c2ccccc2C)cc1 (some centres undefined)	.	.	2	0	101*!
C[C@@H]1CN([C@@H](C)CO)C(=O)c2cc(NC(=O)Cc3ccccc3)ccc2O[C@@H](C)CCCCO[C@H]1CN(C)Cc1ccc(C(F)(F)F)cc1	0	-8[16.7 µM]	.	0	.
O=C(C[C@H]1CC[C@H]2[C@@H](COC[C@H](O)CN2S(=O)(=O)c2cccc(Cl)c2)O1)Nc1ccc(-c2ccccc2)cc1	.	-13[16.7 µM]	12	1	-5
COc1ccc(OC)c(NC(=O)COC(=O)c2ccc(S(=O)(=O)N3CCCCC3)cc2)c1	45*	-3	.	1	-4
C[C@H](CO)N1C[C@H](C)[C@@H](CN(C)CC2CC2)Oc2c(NC(=O)C3CC3)cccc2C1=O	0	149*[16.7 µM]	1	-2	4
COc1ccccc1CN1C[C@@H]2C[C@@H](c3ccccc3OC)N3CCC[C@@]23C1=O	0	-3	5	-1	-9
CCOC(=O)CSC1=C(C#N)C(c2sccc2C)C(C(C)=O)=C(C)N1 (centres undefined)	0	.	34*	.	1
N[C@@H](Cc1cc(I)c(O)c(I)c1)C(=O)O	0	15	33*	0	-1
Cc1noc(C)c1NC(=O)Nc1ccc2c(c1)CC(=O)N([C@@H](C)CO)C[C@H](C)[C@H](CN(C)S(=O)(=O)c1ccc(Cl)cc1)O2	0	-5[16.7 µM]	-1	0	2
CNC(=O)C[C@@H]1CC[C@@H]2[C@H](COc3ccc(NC(=O)Nc4cc(C)cc(C)c4)cc3C(=O)N2C)O1	0	3[16.7 µM]	-3	0	-2
O=S(=O)(c1cccs1)N1CCCCN2[C@H](C1)[C@H](c1ccc(C3=CCCC3)cc1)[C@@H]2CO	0	28[16.7 µM]	2	-1	9
SMILES	FGF22 binding	miR122 inh	SIRT5 block	E-sel inducer	S100A4 inh HTS
CCN1CCN(C(c2cccs2)C(C)NC(=S)Nc2cc(C)ccc2C)CC1 (centres undefined)	1	.	16*	0	8
COc1ccc(S(=O)(=O)N(C)C[C@H]2Oc3cc(C#CC4CC4)ccc3S(=O)(=O)N([C@H](C)CO)C[C@H]2C)cc1	0	135*[16.7 µM]	4	0	1
CCc1nnc(NC(=O)CS(=O)(=O)Cc2ccccc2)s1	1.5*	13	-2	.	-3
C[C@H](CO)N1C[C@H](C)[C@H](CN(C)Cc2ccc(C(F)(F)F)cc2)OCCCC[C@H](C)Oc2ccc(NS(=O)(=O)c3ccc(F)cc3)cc2C1=O	-1	2[16.7 µM]	17*	0	-33
Cc1ccc(C(=O)N2CC(=O)Nc3ccc(F)cc3C2c2ccccc2)cc1 (centres undefined)	0	.	15*	0	-2
O=C1N[C@@H](Cc2ccccc2)C(=O)N2[C@@H]1C[C@]1(Br)c3ccccc3N(S(=O)(=O)c3ccccc3)[C@H]21	0	.	-1	0	-4
CC(C)[C@H](NC(=O)c1ccccc1)C(=O)OCC(=O)Nc1ccc(S(=O)(=O)N2CCOCC2)cc1	43*	.	.	1	9
Clc1nc(NCCN2CCOCC2)nc(NCc2ccccc2)n1	44*	.	1	.	-2
C[C@@H]1CN([C@@H](C)CO)C(=O)Cc2cc(NS(=O)(=O)c3ccc(Cl)cc3)ccc2O[C@H]1CN(C)Cc1ccc(Oc2ccccc2)cc1	0	-17[16.7 µM]	24*	0	-33
COc1ccc(NC(=O)CSc2ccccc2)cn1	43*	2	0	.	0
CCc1ccc(NC(=O)c2cc(C)nn2-c2ccccc2)cc1	0	2	9	7	-6
O=C(N[C@@H]1CC[C@H](CCn2cc(C3CCCCC3)nn2)O[C@H]1CO)c1cccnc1	0	.	-4	0	2
NC(=S)NN=C1CCSCC1	43*	-5	.	0	1
CCc1nnc(NC(=O)c2ccc(OCc3c(C)noc3C)c(OC)c2)s1	43*	-9	-1	.	-2
CC(CSc1n[nH]c(=S)s1)c1ccccc1 (centres undefined)	0	.	2	0	-15
CCc1nn(CCCC(=O)N2CCN(c3ccc(OC)cc3)CC2)c(=O)c2cc3occc3n12	-1	-9	3	141*	3
COCC(=O)N1C[C@@H](C)[C@@H](OC)CN(C)C(=O)c2cc(NC(=O)NC(C)C)ccc2OC[C@H]1C	0	-13[16.7 µM]	0	0	5
CC(C)NC(=O)N(C)C[C@@H]1Oc2cc(-c3ccncc3)ccc2S(=O)(=O)N([C@H](C)CO)C[C@H]1C	0	12[16.7 µM]	0	0	160*
Cc1ccc(S(=O)(=O)NC(=NCc2ccccc2)c2ccc(F)cc2)cc1	0	116*	-1	0	1
COC(=O)c1ccc(-c2noc(CN(C)CCC3CCCCO3)n2)cc1 (centres undefined)	43*	.	-4	.	0
COc1ccc(S(=O)(=O)N2CCN(Cc3ccc(OCCO)cc3)CC2)cc1	0	.	-3	.	1
O=C(NNC(=O)c1cccs1)c1ccc(F)cc1	43*	.	.	0	-3
Cc1c(C)n(C)c2ccc(C(=O)NCCN3CCOCC3)cc12	0	.	34*	0	-12
Cc1cccc(N/C=C(\[N+](=O)[O-])S(=O)(=O)c2ccccc2)c1	0	.	40*	-3	-6
COCC(=O)N1CCC2CC1c1cc(Cl)ccc12 (centres undefined)	0	-3	22*	0	-3

High-throughput results deposited in PubChem BioAssay by Broad Institute.
